Results on 15 compounds are retold here after PubChem BioAssay.

Assay [1] is described as follows: Her2 expression decrease, cell viability multiplex – SKBR3 breast tumor cells, AlphaScreen, ATP viability, primary screen (AID 461;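 active means Her2 level under about 52% in both replicate screens, with viability over 70% of control, limit read from the data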;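 on Her2 level: lower value means less Her2 protein in the cells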;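 on viability: percent of carrier control wells set as 100% viability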). As to conditions: SKBR3 Her2 protein level, 18-24 h, measured here: SKBR3 viability, ATP luminescence, at 10 µM.
For assay [2], the target named is Receptor tyrosine-protein kinase erbB-2 (Homo sapiens) (UniProt P04626). The assay is described as above. As to conditions: 18-24 h, at 10 µM, stronger effect = lower value.
Chain of Receptor tyrosine-protein kinase erbB-2 (Homo sapiens) (P04626 whole entry, looked up): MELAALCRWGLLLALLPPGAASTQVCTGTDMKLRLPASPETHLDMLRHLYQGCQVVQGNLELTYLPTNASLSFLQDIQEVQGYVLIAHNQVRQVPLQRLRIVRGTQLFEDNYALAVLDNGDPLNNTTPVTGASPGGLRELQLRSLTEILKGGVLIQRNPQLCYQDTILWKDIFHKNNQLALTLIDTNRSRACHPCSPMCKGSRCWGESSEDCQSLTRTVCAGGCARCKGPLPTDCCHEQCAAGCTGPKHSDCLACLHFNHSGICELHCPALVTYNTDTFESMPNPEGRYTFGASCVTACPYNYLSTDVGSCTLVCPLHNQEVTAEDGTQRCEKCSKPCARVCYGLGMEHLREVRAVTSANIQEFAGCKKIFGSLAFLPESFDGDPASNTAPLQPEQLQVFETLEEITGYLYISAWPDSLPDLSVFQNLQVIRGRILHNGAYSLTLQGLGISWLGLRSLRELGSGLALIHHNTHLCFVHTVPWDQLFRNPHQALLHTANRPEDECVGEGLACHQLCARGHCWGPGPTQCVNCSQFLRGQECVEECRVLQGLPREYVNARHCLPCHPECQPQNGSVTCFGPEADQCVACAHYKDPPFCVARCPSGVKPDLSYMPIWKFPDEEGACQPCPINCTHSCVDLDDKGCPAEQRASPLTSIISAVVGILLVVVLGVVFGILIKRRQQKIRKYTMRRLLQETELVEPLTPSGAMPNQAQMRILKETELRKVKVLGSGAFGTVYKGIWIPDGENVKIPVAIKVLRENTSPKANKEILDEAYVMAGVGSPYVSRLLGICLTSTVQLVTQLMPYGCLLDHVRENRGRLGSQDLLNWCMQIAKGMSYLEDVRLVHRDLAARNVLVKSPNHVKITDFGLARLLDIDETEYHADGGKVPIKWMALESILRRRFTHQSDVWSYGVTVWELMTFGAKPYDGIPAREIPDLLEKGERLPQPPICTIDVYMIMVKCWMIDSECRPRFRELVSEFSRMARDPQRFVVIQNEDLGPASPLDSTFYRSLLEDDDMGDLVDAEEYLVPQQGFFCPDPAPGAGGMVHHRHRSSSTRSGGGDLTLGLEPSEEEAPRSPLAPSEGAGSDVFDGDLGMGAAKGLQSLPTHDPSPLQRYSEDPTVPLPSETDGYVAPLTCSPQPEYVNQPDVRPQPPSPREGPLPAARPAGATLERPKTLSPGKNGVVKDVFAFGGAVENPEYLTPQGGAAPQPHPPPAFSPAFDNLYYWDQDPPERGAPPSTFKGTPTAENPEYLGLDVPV
The nature of assay [3]: reduced viability of SK-BR-3 breast cancer cells – cell-based, 24 h, human, pilot screen (AID 572;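 active means viability at or below 10% of carrier control in both of two separate runs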;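 further: compound exposure lasted between 18 and 24 h rather than exactly 24 h; 100% = carrier-treated control wells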). As to conditions: SK-BR-3 viability, CellTiter-Glo luminescence, at 10 µM, stronger effect = lower value.
Assay [4] is described as follows: HUVEC growth inhibition – cell-based, human, primary screen (AID 575;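 active means viability at or below 30% in both replicate assays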;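 further: 100% = median of untreated cell wells with 0.1% DMSO on each plate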). As to conditions: HUVEC proliferation, CellTiter-Glo luminescence, 72 h; at 10 µM; stronger effect = lower value. Put shortly: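 System: primary human umbilical vein endothelial cells; Quantity: 1250 endothelial cells in each well; Buffer or medium: supplemented EBM, 2% fetal bovine serum; Doses: one dose, 10 µM final, 0.1% DMSO; Incubation: 72 h compound incubation; Technique: ATP-based CellTiter-Glo luminescent read; Evaluation: percent of median DMSO-control luminescence; Controls: vehicle and MePR control wells.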

Assay [5] can be described thus: H69AR cell proliferation blockers – human, duplicate replicates, primary screen (AID 580;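 active means viability at or under a set limit in both replicates, limit being median viability minus 3 SD, cut at about 48% in these data, passing the limit was not always enough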;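 further: 100% = mean luminescence of untreated wells and 0% = no signal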). As to conditions: H69AR lung tumor cells viability, ATP luminescence, 72 h; at 10 µM; stronger effect = lower value.
The nature of assay [6]: MRP1 drug-resistance reversers in H69AR cells – cell-based, doxorubicin co-treatment, pilot screen (AID 601). As to conditions: CellTiter-Glo, 72 h, at 10 µM; for differential viability (reversal): stronger effect = higher value.
Assay [7] is described as follows: yeast transport mutant growth inhibition pilot in 384-well plates, post-Golgi transport modulator project (AID 636; in the data active means inhibition above about 31%). As to conditions: absorbance 615 nm, about 18 h, stronger effect = higher value.
The nature of assay [8]: growth suppression of yeast trafficking mutant, preliminary HTS, modulators of trafficking downstream of Golgi apparatus project, 1536-format plate, OD 615 nm (AID 637; in the data active means inhibition above about 30%). As to conditions: yeast transport mutant growth, absorbance 615 nm, 18 h; stronger effect = higher value.
Where [9] appears, read: H69AR cells + 2 uM doxorubicin, measured here: viability with 2 uM doxorubicin, stronger effect = lower value.
Where [10] appears, read: H69AR cells, compound alone cytotoxicity.

Molecules are shown by their SMILES. Active and inactive are the calls of the source.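 How the source made its calls, unless noted: active means viability loss from added drug above about 55%, and viability with drug at most 40%, in both replicates (limit read from the data, passing the limit was not always enough); inconclusive means both conditions met in only one replicate; inactive means neither replicate meets both conditions.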

Turning to `O=C(c1cc2n(n1)C(C(F)(F)F)CC(c1ccc(Cl)cc1)N2)N1CCCC1` (stereo not given), the viability is 86.5% in assay [1]; 86.5% (inactive) in assay [3]; 82.1% (inactive) in assay [4]; 90.9% (inactive) in assay [5]; 91.3% in assay [6] (setting [9]); 90.9% in assay [6] (setting [10]). Further, the Her2 level in assay [2] was 68% (inactive). Besides, the differential viability (reversal) in assay [6] (H69AR cells + 2 uM doxorubicin) is -0.385% (inactive). Also, the inhibition in assay [7] is -6.84% (inactive); in assay [8] it was 3.17% (inactive).
In the case of `CCCN1C(=O)SC(CC(=O)Nc2ccc(Br)cc2)C1=O` (stereo not given), the viability in assay [1] is 105%; in assay [3], 105% (inactive); in assay [4], 77.7% (inactive); in assay [5], 95.8% (inactive); in assay [6] (setting [9]), 91.2%; in assay [6] (setting [10]), 95.8%. Moreover, the Her2 level in assay [2] is 112% (inactive). Further, the differential viability (reversal) in assay [6] (H69AR cells + 2 uM doxorubicin) is 4.58% (inactive). Also, the inhibition was -2.24% (inactive) in assay [7] and -8.41% (inactive) in assay [8].
As for `COc1ccc(S(=O)(=O)n2ccnc2)c2cccnc12`, the viability in assay [1] is 94.5%; in assay [3] it was 94.5% (inactive); in assay [4] it was 90.7% (inactive); in assay [5], 96.1% (inactive); in assay [6] (setting [9]), 97.1%; in assay [6] (setting [10]) it was 96.1%. In addition, the Her2 level in assay [2] is 110% (inactive). Also, in assay [6] (H69AR cells + 2 uM doxorubicin), the differential viability (reversal) was -0.965% (inactive). In addition, the inhibition in assay [7] was -2.13% (inactive); in assay [8] it was -4.1% (inactive).
Consider `COCc1cc(C)nc(SCC(=O)Nc2cccc(C)c2C)c1C#N`, for which the viability in assay [1] is 103%; in assay [3] it was 103% (inactive); in assay [4], 82.3% (inactive); in assay [5], 94.4% (inactive); in assay [6] (setting [9]), 82.5%; in assay [6] (setting [10]), 94.4%. For the same compound, the Her2 level in assay [2] was 95.5% (inactive). Besides, in assay [6] (H69AR cells + 2 uM doxorubicin), the differential viability (reversal) was 11.9% (inactive). Moreover, the inhibition in assay [7] is -3.16% (inactive); in assay [8], -0.48% (inactive).
Turning to `CCNCC(O)COCC(O)CNCC` (stereo not given), the viability is 88.5% in assay [1]; 88.5% (inactive) in assay [3]; 88.3% (inactive) in assay [4]; 99.7% (inactive) in assay [5]; 94.2% in assay [6] (setting [9]); 99.7% in assay [6] (setting [10]). Further, in assay [2], the Her2 level is 86% (inactive). Besides, the differential viability (reversal) in assay [6] (H69AR cells + 2 uM doxorubicin) was 5.55% (inactive). Further, the inhibition in assay [7] is -1.03% (inactive); in assay [8], -0.5% (inactive).
Consider `Cc1nnc(SCc2cnc(-c3ccccc3)o2)[nH]c1=O`, for which the viability in assay [1] was 94%; in assay [3] it was 94% (inactive); in assay [4] it was 86.7% (inactive); in assay [5], 98% (inactive); in assay [6] (setting [9]) it was 85.8%; in assay [6] (setting [10]), 98%. In addition, in assay [2], the Her2 level is 86% (inactive). Also, the differential viability (reversal) in assay [6] (H69AR cells + 2 uM doxorubicin) is 12.2% (inactive). Besides, the inhibition was 2.76% (inactive) in assay [7] and -0.66% (inactive) in assay [8].
Turning to `Cc1cccc2cc(CN(Cc3nnnn3Cc3ccccc3)C3CCCC3)c(=O)[nH]c12`, the viability in assay [1] was 85%; in assay [3] it was 85% (inactive); in assay [4], 89.3% (inactive); in assay [5], 72.9% (inactive); in assay [6] (setting [9]), 41.7%; in assay [6] (setting [10]), 72.9%. Moreover, the Her2 level in assay [2] was 72.5% (inactive). For the same compound, the differential viability (reversal) in assay [6] (H69AR cells + 2 uM doxorubicin) is 31.2% (inactive). Also, the inhibition in assay [7] was -1.18% (inactive); in assay [8], -4.55% (inactive).
In the case of `O=C(c1ccc(Cl)c(F)c1F)N1CCCC1`, the viability in assay [1] was 88.5%; in assay [3], 88.5% (inactive); in assay [4] it was 98.4% (inactive); in assay [5], 102% (inactive); in assay [6] (setting [9]) it was 90.7%; in assay [6] (setting [10]), 102%. Further, in assay [2], the Her2 level is 106% (inactive). Besides, the differential viability (reversal) in assay [6] (H69AR cells + 2 uM doxorubicin) was 11.3% (inactive). For the same compound, the inhibition was -1.67% (inactive) in assay [7] and -10.2% (inactive) in assay [8].
Turning to `CCN(CC)CCOc1cccc(C(C)C)c1`, the viability in assay [1] is 90.5%; in assay [3], 90.5% (inactive); in assay [4], 92.6% (inactive); in assay [5], 109% (inactive); in assay [6] (setting [9]), 91.8%; in assay [6] (setting [10]), 109%. For the same compound, the Her2 level in assay [2] is 95.5% (inactive). In assay [6] (H69AR cells + 2 uM doxorubicin), the differential viability (reversal) was 17.4% (inactive). For the same compound, the values for the inhibition in assay [7] and in assay [8] were 3.25% (inactive) and -1.64% (inactive), respectively.
Take `O=c1c2c(nc3nc(CCc4ccccc4)[nH]n13)CCC2`: the viability in assay [1] was 112%; in assay [3], 112% (inactive); in assay [4], 86.6% (inactive); in assay [5] it was 91% (inactive); in assay [6] (setting [9]), 77%; in assay [6] (setting [10]), 91%. In addition, in assay [2], the Her2 level was 92% (inactive). Further, the differential viability (reversal) in assay [6] (H69AR cells + 2 uM doxorubicin) is 14% (inactive). Besides, the figures for the inhibition in assay [7] and in assay [8] were -6% (inactive) and 0.16% (inactive), respectively.
Consider `COC(=O)c1cccc(Oc2nc3c(c(=O)n(C)c(=O)n3C)n2C(C)C)c1`, for which the viability in assay [1] was 80.5%; in assay [3], 80.5% (inactive); in assay [4], 79.6% (inactive); in assay [5], 79.6% (inactive); in assay [6] (setting [9]), 101%; in assay [6] (setting [10]), 79.6%. Also, the Her2 level in assay [2] was 84% (inactive). For the same compound, the differential viability (reversal) in assay [6] (H69AR cells + 2 uM doxorubicin) is -20.9% (inactive). In addition, the inhibition is -2.93% (inactive) in assay [7] and 2% (inactive) in assay [8].
Regarding `Cc1nn(-c2ccc(F)cc2)c2sc(C(=O)OCC(=O)N3CCC(C)CC3)cc12`, the viability in assay [1] is 93%; in assay [3] it was 93% (inactive); in assay [4], 76.8% (inactive); in assay [5] it was 102% (inactive); in assay [6] (setting [9]), 92.6%; in assay [6] (setting [10]) it was 102%. The Her2 level in assay [2] is 102% (inactive). In assay [6] (H69AR cells + 2 uM doxorubicin), the differential viability (reversal) is 9.16% (inactive). Besides, the values for the inhibition in assay [7] and in assay [8] were -3.87% (inactive) and -5.81% (inactive), respectively.
Take `N#Cc1nc(-c2ccco2)oc1NCc1ccco1`: the viability in assay [1] was 94%; in assay [3] it was 94% (inactive); in assay [4] it was 89.3% (inactive); in assay [5], 100% (inactive); in assay [6] (setting [9]), 92%; in assay [6] (setting [10]), 100%. Moreover, in assay [2], the Her2 level was 89% (inactive). The differential viability (reversal) in assay [6] (H69AR cells + 2 uM doxorubicin) was 8.27% (inactive). The inhibition in assay [7] was -4.13% (inactive); in assay [8], -8.25% (inactive).
In the case of `CCOC(=O)C1=C(C)Nc2ncnn2C1c1cc(OC)ccc1OC` (stereo not given), the viability in assay [1] is 92.5%; in assay [3], 92.5% (inactive); in assay [4], 84.6% (inactive); in assay [5], 81.8% (inactive); in assay [6] (setting [9]), 81.3%; in assay [6] (setting [10]), 81.8%. For the same compound, the Her2 level in assay [2] is 84.5% (inactive). The differential viability (reversal) in assay [6] (H69AR cells + 2 uM doxorubicin) was 0.51% (inactive). The inhibition in assay [7] was -6.22% (inactive); in assay [8], 1.17% (inactive).
As for `O=C(NCc1cccs1)C1CC(=O)N(c2ccccc2)C1` (stereo not given), the viability in assay [1] is 96.5%; in assay [3], 96.5% (inactive); in assay [4], 123% (inactive); in assay [5], 111% (inactive); in assay [6] (setting [9]), 101%; in assay [6] (setting [10]), 111%. The Her2 level in assay [2] is 105% (inactive). Also, in assay [6] (H69AR cells + 2 uM doxorubicin), the differential viability (reversal) was 9.26% (inactive). The figures for the inhibition in assay [7] and in assay [8] were -0.13% (inactive) and -2.3% (inactive), respectively.
